Results collected from several papers.
Protocols differ between the studies behind these lines.
Target: Serine/threonine-protein kinase pim-2 (PIM2, Homo sapiens, UniProt Q9P1W9)

| Structure (SMILES) | observed | method | concentration | remaining binding [%] |
| --- | --- | --- | --- | --- |
| CN(C)c1nccc(-c2cnn3ncccc23)n1 | binding | – | 1 µM | 78 |
| CCC(=O)N[C@@H]1CC[C@H](C(=O)N(C)c2ccc(-c3nc4ccccc4o3)cc2)C1 | cell-free assay | competition with immobilised ligand | 1 µM | 100 |
| Cc1cnc(Nc2ccc(C(=O)N3CCC(N4CCCC4)CC3)cc2)nc1-c1cc2ccccc2s1 | binding | competition with immobilised ligand | 1 µM | 100 |
| O=C(N[C@H]1CCCCC/C=C\C2C[C@@]2(C(=O)O)NC(=O)[C@@H]2C[C@@H](Oc3ccncc3)CN2C1=O)OC1CCCC1 (stereo partly drawn) | binding | competition with immobilised ligand | 1 µM | 100 |
| C[C@@H](c1ccc(-n2cnc3c(N)ncnc32)cc1)N1CCc2nn(C)c(Cc3ccccc3)c2C1=O | binding | competition with immobilised ligand | 0.1 µM | 100 |
| Cc1c(NC(=O)c2cc(C(N)=O)nc3cc(F)ccc23)c(C(F)(F)F)nn1Cc1ccc(C(C)(C)C)cc1 | cell-free assay | competition with immobilised ligand | 1 µM | 100 |
| CN(c1nccc(-c2cnn3ncccc23)n1)C1CC1 | binding | – | 1 µM | 100 |
| C=CC(=O)N1CCC(C(=O)NCC(=O)N2CCN(c3nc(-c4cnc(N)nc4C(F)F)nc(N4CCOCC4)n3)CC2)CC1 | binding | competition with immobilised ligand | 1 µM | 82 |
| C[C@@H]1CN(c2ccc3ncc(-c4ccc5[nH]nc(C6CC6)c5c4)n3n2)C[C@H](C)O1 | binding | competition with immobilised ligand | 50 nM | 92 |
| CO[C@@H](C)c1c(Nc2ccc([C@@H](N(C)C(=O)C3CCS(=O)(=O)CC3)C(F)(F)F)cc2)cnc2cc(Cl)nn12 | cell-free assay | competition with immobilised ligand | 1 µM | 95 |
| N#Cc1ccccc1CSc1nnc2c(n1)[nH]c1ccccc12 | binding | competition with immobilised ligand | 10 µM | 75 |
| COc1cnc(Nc2cccc(S(N)(=O)=O)c2)nc1N1CCN(c2ccccc2)CC1 | binding | competition with immobilised ligand | 1 µM | 100 |
| CN(C)CC#Cc1ccc(OCCCc2sc(N3CCc4cccc(C(=O)Nc5nc6ccccc6s5)c4C3)nc2C(=O)O)c(F)c1 | cell-free assay | competition with immobilised ligand | 1 µM | 100 |
| N[C@@H]1CCN(c2nccc(-c3cnn4ncccc34)n2)C1 | binding | – | 1 µM | 100 |
| O=C(NCC1CCOCC1)c1n[nH]cc1NC(=O)c1c(F)cccc1F | binding | competition with immobilised ligand | 1 µM | 91 |
| CNC(=O)[C@@H]1CC[C@@H](n2c(-c3ccc4cnccc4c3)nc3ccc(C(=O)NCc4cccc(C(N)=O)c4)cc32)C1 | binding | competition with immobilised ligand | 1 µM | 93 |
| C[C@H]1CCN(c2nccc(-c3cnn4ncccc34)n2)C1 | binding | – | 1 µM | 81 |
| O=C(c1ccc(Nc2ncc(Cl)c(-c3cc4ccccc4s3)n2)cc1)N1CCC(N2CCCC2)CC1 | binding | competition with immobilised ligand | 1 µM | 100 |
| CSc1cccnc1N1CCN(Cc2nc3ccccc3[nH]2)CC1 | cell-free assay | competition with immobilised ligand | 1 µM | 96 |
| CCN1CCN(Cc2ccc(C(=O)Nc3ccc(C)c(Oc4ccc5c(c4)CC(=O)N5)c3)cc2C(F)(F)F)CC1 | binding | competition with immobilised ligand | 1 µM | 97 |
| CN(CCCC(F)(F)F)c1nccc(-c2cnn3ncccc23)n1 | binding | – | 1 µM | 100 |
| O=C(c1ccc(Nc2nccc(-c3cc4ccccc4s3)n2)cc1)N1CCC(N2CCCC2)CC1 | binding | competition with immobilised ligand | 1 µM | 100 |
| F[C@@H]1CCN(c2nccc(-c3cnn4ncccc34)n2)C1 | binding | – | 1 µM | 100 |
| COCCOc1nc(-c2ccc(Cl)nc2)nc2c1CN(C(=O)c1ncn3ccccc13)CC2 | cell-free assay | competition with immobilised ligand | 0.1 µM | 98 |
